Compound activity: PubChem BioAssay, The Scripps Research Institute Molecular Screening Center
Hits are enriched below; roughly 2.5% of the tested compounds scored in any of these assays.
OX1R antag-1: blocks the human orexin 1 receptor. O43613. CHO/OX1R cells, Fluo-8 calcium fluorescence, orexin A. inhibition, % at 5 µM. 330,000 tested, 0.43% active. AID 434989;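 active = inhibition above its plate's threshold, mean inhibition of all tested compounds on the plate plus 3 SD, cut at about 37% in these data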
TRPN1 ag: activates the zebrafish TRPN1 channel. AID 1424. 220,000 tested, 0.18% active. activation, % at 3 µM. HEK293 zebrafish TRPN1-YFP, Fluo-8 calcium fluorescence; 100% = response to 87 µM carbachol;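 active = activation above its plate's cutoff, the mean activation of test wells on that plate plus 3 SD, cut at about 19% in these data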
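Control set: carbachol 87 µM as high control, DMSO as low control; system: HEK293 stable line with zebrafish TRPN1-YFP; read-out: % activation versus carbachol response; detection: intracellular calcium fluorescence with Fluo-8; doses: single test compound dose, 3 µM nominal, 0.3% DMSO; schedule: dye 1 h 37 °C plus 30 min RT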
OX1R antag-2: OX1R (human) antagonism | O43613 | OX1R-expressing cells, FRET antagonist read-out | inhibition, % at 6.6 µM | 330,000 tested, 1.8% active; in the data active = inhibition mostly above about 38%, no sharp cut-off; inactive = mostly below about 40%
CHO parental Ca: counter-screen for OX1R antagonists: effect in parental CHO cells. parental CHO-K1, ATP-induced calcium, Fluo-8 fluorescence. inhibition, % at 5.6 µM. 330,000 tested, 0.63% active;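 active = inhibition above that plate's mean sample inhibition plus 3 SD, cut at about 26% in these data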
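Measured by: calcium-sensitive Fluo-8 fluorescence / Test system: CHO parental line / Controls: ATP-challenged DMSO wells low, unchallenged DMSO wells high / Measure: % inhibition / Compound: single nominal dose of 5.6 µM per compound / Replicates: single well per compound, no replicates / Reagent: ATP as calcium-mobilizing challenge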
TRPML3 agonist: agonists of human TRPML3 channel; HEK293 TRPML3-YFP, Fluo-8 calcium fluorescence; 100% = the carbachol control signal; activation, % at 3 µM; 220,000 tested, 0.29% active; AID 1448;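 active = activation above its plate's cutoff, the mean activation of the plate's test wells plus 3 SD, cut at about 12% in these data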
Target sequence (Q8TDD5 whole entry, looked up): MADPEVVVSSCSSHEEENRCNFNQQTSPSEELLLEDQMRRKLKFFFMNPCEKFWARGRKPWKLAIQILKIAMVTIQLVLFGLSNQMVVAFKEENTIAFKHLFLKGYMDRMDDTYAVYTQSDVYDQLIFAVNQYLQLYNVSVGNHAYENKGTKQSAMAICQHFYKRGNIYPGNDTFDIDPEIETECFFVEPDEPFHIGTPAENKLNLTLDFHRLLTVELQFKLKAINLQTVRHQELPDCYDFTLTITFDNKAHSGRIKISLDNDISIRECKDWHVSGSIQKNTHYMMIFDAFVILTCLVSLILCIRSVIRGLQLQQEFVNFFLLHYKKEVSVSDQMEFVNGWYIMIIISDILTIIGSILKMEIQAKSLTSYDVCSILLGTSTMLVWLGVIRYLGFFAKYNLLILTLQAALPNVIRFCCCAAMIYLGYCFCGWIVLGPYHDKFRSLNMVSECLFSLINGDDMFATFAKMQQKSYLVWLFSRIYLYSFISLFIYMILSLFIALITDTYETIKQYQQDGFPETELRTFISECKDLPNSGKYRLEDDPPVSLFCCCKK
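system = HEK293 cells stably carrying human TRPML3-YFP | doses = one concentration, 3 µM nominal, 0.3% DMSO | timing = dye loading 1 h 37 °C then 30 min ambient, 125 s read | detection = Fluo-8 calcium dye fluorescence, ex 470-495, em 515-575 nm | benchmarks = high control carbachol 87 µM, low control DMSO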
Numbers stand for hits; 0 = inactive; - = no result shown.

SMILES	OX1R antag-1	TRPN1 ag	OX1R antag-2	CHO parental Ca	TRPML3 agonist
COc1ccc(N(CC(=O)NCc2ccccc2)S(=O)(=O)c2c(C)noc2C)cc1	0	0	0	0	0
COc1ccc(-c2cc3cc4c(cc3cn2)OCO4)cc1	0	-	0	0	-
COc1ccc2cc(C(=O)Nc3ccccc3)sc(=O)c2c1OC	0	0	0	0	0
CCOC(=O)c1cn(CC)c2cc(Cl)c([N+](=O)[O-])cc2c1=O	0	0	55	0	0
O=Nc1c(O)n(Cc2ccccc2)c2ccccc12	0	0	0	0	0
COc1ccc(S(=O)(=O)N2CCC(C(=O)NCCCn3ccnc3)CC2)cc1C	0	-	0	0	-
N#Cc1nc(COc2ccccc2)oc1N1CCCC1	0	0	0	0	0
C/C(=N\NC(=O)c1ccccc1O)C1C(=O)c2ccccc2C1=O	0	0	61	0	0
O=C(NCC(c1cccs1)N1CCOCC1)c1ccccc1NS(=O)(=O)c1cccc([N+](=O)[O-])c1 (centres undefined)	0	0	0	0	0
COc1ccc(-c2nc(-c3ccc(Br)o3)no2)cc1OC	0	0	0	0	0
CCC1(c2ccccc2)NC(=O)N(CC(=O)NCCN2C(=O)S/C(=C\c3cccnc3)C2=O)C1=O (centres undefined)	0	-	56.7	0	-
O=C(Nc1ccncc1)c1ccc2c(c1)C(=O)N(C1CCCCC1)C2=O	0	0	0	51	0
Nc1nonc1-n1nnc(C(=O)N/N=C/c2cccnc2)c1CSc1ccc(Cl)cc1	0	-	47.5	0	-
Fc1ccc(-c2ccc(Nc3cccc(F)c3)nn2)cc1	0	0	0	44	0
CN(C)C1(CNC(=O)c2cccc(S(=O)(=O)Nc3ccc(Br)cc3)c2)CCCCC1	0	-	0	0	-
Cc1ccc(C)c(OCCn2cc(/C=C(/C#N)C(=O)NCC3CCCO3)c3ccccc32)c1 (centres undefined)	0	0	0	0	0
CC(C)(C)n1nnnc1C(c1cccs1)N(Cc1ccc(Cl)cc1)CC1CCCO1 (centres undefined)	0	0	0	37.9	0
CCCCNS(=O)(=O)c1cc2c3c(c1)CCN3C(=O)CC2	0	-	0	0	-
O=C(O)c1cccc(Nc2ccc([N+](=O)[O-])c3nonc23)c1	0	-	34	0	-
Cc1ccc(S(=O)(=O)CC(=O)Nc2nccs2)cc1	0	-	0	0	-
O=C(c1ccc(Cl)cc1)N(Cc1ccc(Br)cc1)N1C(=O)CCC1=O	0	0	0	0	0
CN1C(=O)/C(=C2\SC(=S)N(CC3CCCO3)C2=O)c2ccccc21 (centres undefined)	-	0	-	-	0
O=C(COC(=O)c1cc([N+](=O)[O-])ccc1N1CCOCC1)Nc1ccc(Cl)cn1	0	-	52	0	-
O=C(Nc1ccc(Cl)cc1)Nc1ccccc1NS(=O)(=O)c1cccs1	0	0	60.4	0	0
O=C(Nc1nc(-c2nc3ccccc3s2)cs1)c1ccc(S(=O)(=O)N2CCOCC2)cc1	0	0	67	32	0
SMILES	OX1R antag-1	TRPN1 ag	OX1R antag-2	CHO parental Ca	TRPML3 agonist
O=c1c2c([N+](=O)[O-])cc([N+](=O)[O-])cc2sn1Cc1ccccc1	71	-	0	54	-
CCOc1cccc(/C=C/c2ccc3cccc(O)c3n2)c1OC	0	-	0	48	-
C#CCn1c(S(=O)(=O)Cc2ccc(F)cc2)nc(-c2ccccc2)c1-c1ccccc1	0	0	40	0	0
COc1cc(/C=C2\SC(=O)NC2=O)ccc1Oc1ccc([N+](=O)[O-])cc1[N+](=O)[O-]	0	0	0	0	0
CC(=O)c1ccc(NC(=O)[C@@H]2CCCN2C(=O)OC(C)(C)C)cc1	0	-	0	0	-
Cc1nc(SCC(=O)c2cccs2)c2oc3ccccc3c2n1	0	0	73	0	0
COc1cc(/C=C2\SC(=O)NC2=O)ccc1OCC(=O)N1CCOCC1	0	-	51.8	0	-
COc1cc(OC)c(C(=O)O/N=C(\N)c2cccc(C)c2)cc1OC	0	-	36	0	-
N#CC1=C(N)Oc2cc3ccccc3cc2C1c1cccnc1 (centres undefined)	0	0	0	0	0
O=C(c1ccc(C(F)(F)F)cc1)N1CCN(S(=O)(=O)c2ccc3c(c2)OCCCO3)CC1	0	-	0	0	-
Cc1ccc(F)cc1CNC(=O)c1cc(COc2ccc3ncccc3c2)on1	0	0	0	32	0
CCCS(=O)(=O)Nc1cccc(-c2ccc3nnc(C)n3n2)c1	0	0	0	0	0
Cc1cc(C)c(NC(=O)C2CCCN2CCOC(=O)c2ccccc2)c(C)c1 (centres undefined)	0	0	73	0	0
Cc1cc(Cl)c(S(=O)(=O)N2CCCCCC2)cc1OCC(=O)NC1CCCCC1	0	0	0	78.2	0
CCC(CC)N=C1NS(=O)(=O)c2cc([N+](=O)[O-])ccc21	0	0	55	0	0
CCOC(=O)c1c(C)[nH]c(C)c1S(=O)(=O)N(C)CC(=O)NCc1ccc(C)cc1	0	-	0	0	-
COc1ccc(C(=O)Nc2ccc(NS(=O)(=O)c3ccccc3)cc2)cc1OC	0	0	0	0	0
O=c1oc(-c2ccc([N+](=O)[O-])cc2)nc2ccc(O)cc12	0	0	75.2	0	0
CCc1ccc(C(=O)CSc2nc3cc(S(=O)(=O)N4CCOCC4)ccc3n2CC)cc1	0	0	0	0	0
O=C(Nc1ccccc1)Nc1ccc(Cl)c(S(=O)(=O)N2CCOCC2)c1	0	23	0	0	13
COc1ccccc1N(C(=O)c1ccco1)C(C(=O)NC1CCCCC1)c1cc(OC)c(OC)c(OC)c1 (centres undefined)	0	-	42	0	-
CCC(C(=O)NCCC(C)C)n1ccc2cc(S(=O)(=O)N3CCCCC3)ccc21 (centres undefined)	0	-	0	53	-
COc1cccc(CN2CCN(Cc3cccn3-c3cccnc3)CC2CCO)c1 (centres undefined)	0	0	0	0	0
Cc1cc(NC(=O)CSc2nnc(-c3ccc(O)cc3)o2)no1	0	0	0	0	0
CCC(=O)NC(c1cccs1)c1cc(Cl)c2ccccc2c1O (centres undefined)	0	-	48.1	0	-
SMILES	OX1R antag-1	TRPN1 ag	OX1R antag-2	CHO parental Ca	TRPML3 agonist
Cc1cccc(NC2=C(NC(=O)c3ccccc3)C(=O)c3ccccc3C2=O)c1	0	0	75	0	0
COc1cccc(Nc2ncnc3ccccc23)c1	0	0	0	0	0
CCOc1cc(NC(=O)c2ccccc2OC)c(OCC)cc1NC(=O)c1ccccc1	0	-	0	0	-
CCCCCn1c(CNC(=O)c2cccs2)nc2ccccc21	0	0	56	0	0
CCOc1ccc(S(=O)(=O)NCC(=O)NC2CCCCC2)cc1	0	-	0	0	-
CC(C)NC(=O)c1sc2nc3c(c(-c4cccs4)c2c1N)CN(C)CC3	0	0	59.9	0	0
CC(C)Sc1nnc(-c2ccc(S(=O)(=O)N3CCOCC3)cc2)n1C	0	-	0	0	-
CC(C)Cn1c(=O)c2ccccc2n2c(CCC(=O)NC3CCN(Cc4ccccc4)CC3)nnc12	0	-	0	0	-
O=C(O)c1ccccc1NC(=O)C(c1ccccc1)c1ccccc1	0	-	0	0	-
